Here are results for four compounds from paper PMC4689628 (Organic & biomolecular chemistry, 2016).

Assay [1] concerns the target T1, MLL1 SET domain (Homo sapiens, UniProt Q03164). Description: saturation-transfer difference. The conditions noted are these: Supplementary Figure 2. Format: binding.
The target of assay [2] is T2, tetrameric MLL1 complex (Homo sapiens, UniProt Q03164). Description: FL-NAH fluorescence polarization saturation binding, tetrameric complex.
For assay [3], the target named is T3, trimeric MLL1 complex (MLL1, RbBP5 and WDR5) (Homo sapiens, UniProt Q03164). Kind of assay: FL-NAH fluorescence polarization saturation binding, trimeric complex. On the technique in general: In fluorescence polarisation assays a small probe gives low polarisation when free and higher when bound to something large.
For assay [4], the target named is T4, pentameric MLL1 complex (Homo sapiens, UniProt Q03164). Kind of assay: FL-NAH fluorescence polarization saturation binding, pentameric complex.
Assay [5] concerns the target T1, MLL1 SET domain. Kind of assay: FL-NAH fluorescence polarization saturation binding, isolated SET domain. The settings on record: SET Only. The gist of the method:
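The isolated MLL1 SET domain was titrated in increasing concentrations against 50 nM fluorescein-azaadenosylhomocysteine probe. Buffer was 20 mM Tris pH 8.0, 0.01% Triton X-100, 5 mM DTT. Incubation was 30 min at ambient temperature. FP was read at ex 485/em 528 nm. Kd and ΔFPmax came from nonlinear least-squares single-site saturation fit of ΔFP. Mean ± SD, three independent experiments.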

For assay [6], the target named is T1, MLL1 SET domain. Description: differential static light scattering. In kind it is binding. The conditions noted are these: Supplementary Figure 3.
Assay [7] addresses T4, pentameric MLL1 complex. Kind of assay: FL-NAH displacement FP assay, pentameric complex. Format: binding. The conditions noted are these: for Hill Slope: Pentameric complex, FL-NAH displacement curve.
Assay [8] deals with T2, tetrameric MLL1 complex. Description: FL-NAH displacement FP assay, tetrameric complex. Format: binding. The settings on record: for Hill Slope: Tetrameric complex, FL-NAH displacement curve. The gist of the method: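 The tetrameric MLL1 complex was diluted to its own Kd (probe) concentration. It was then incubated 30 min at ambient temperature with 50 nM fluorescein-azaadenosylhomocysteine probe and increasing concentrations of test compound. Buffer was 20 mM Tris pH 8.0, 0.01% Triton X-100, 5 mM DTT. FP was read at ex 485/em 528 nm, in mP. Kdisp and Hill coefficient came from nonlinear least-squares sigmoidal fit. Mean ± SD, ≥3 independent experiments.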

Assay [9] deals with T3, trimeric MLL1 complex (MLL1, RbBP5 and WDR5). Kind of assay: FL-NAH displacement FP assay, trimeric complex. The settings on record: for Hill Slope: Trimeric complex, FL-NAH displacement curve. Format: binding.
Assay [10] deals with T1, MLL1 SET domain. Kind of assay: FL-NAH displacement FP assay, isolated SET domain. In kind it is binding. The conditions noted are these: for Hill Slope: SET Only, FL-NAH displacement curve.
The mark [11] stands for this setting: polarization expressed in mP (methods).

T2 sequence (Q03164 3829-3945): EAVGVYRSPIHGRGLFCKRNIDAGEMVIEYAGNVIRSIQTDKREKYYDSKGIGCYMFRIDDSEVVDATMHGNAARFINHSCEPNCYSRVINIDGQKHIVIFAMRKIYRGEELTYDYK
T2 sequence (Q15291 whole entry, further chain): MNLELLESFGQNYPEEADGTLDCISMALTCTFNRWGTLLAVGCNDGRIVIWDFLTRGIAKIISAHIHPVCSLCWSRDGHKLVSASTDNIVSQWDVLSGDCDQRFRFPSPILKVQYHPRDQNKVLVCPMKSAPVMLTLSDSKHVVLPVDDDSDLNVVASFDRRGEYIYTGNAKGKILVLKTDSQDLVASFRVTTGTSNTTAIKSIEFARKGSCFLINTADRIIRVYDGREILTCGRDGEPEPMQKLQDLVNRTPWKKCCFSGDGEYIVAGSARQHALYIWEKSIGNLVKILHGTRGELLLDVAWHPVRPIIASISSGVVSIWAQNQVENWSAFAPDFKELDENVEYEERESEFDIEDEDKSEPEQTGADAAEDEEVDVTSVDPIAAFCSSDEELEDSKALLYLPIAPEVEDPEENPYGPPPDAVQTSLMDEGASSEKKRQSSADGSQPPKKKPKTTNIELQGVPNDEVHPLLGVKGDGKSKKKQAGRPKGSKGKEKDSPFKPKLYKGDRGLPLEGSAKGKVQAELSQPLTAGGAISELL
T2 sequence (Q9UBL3 whole entry, further chain): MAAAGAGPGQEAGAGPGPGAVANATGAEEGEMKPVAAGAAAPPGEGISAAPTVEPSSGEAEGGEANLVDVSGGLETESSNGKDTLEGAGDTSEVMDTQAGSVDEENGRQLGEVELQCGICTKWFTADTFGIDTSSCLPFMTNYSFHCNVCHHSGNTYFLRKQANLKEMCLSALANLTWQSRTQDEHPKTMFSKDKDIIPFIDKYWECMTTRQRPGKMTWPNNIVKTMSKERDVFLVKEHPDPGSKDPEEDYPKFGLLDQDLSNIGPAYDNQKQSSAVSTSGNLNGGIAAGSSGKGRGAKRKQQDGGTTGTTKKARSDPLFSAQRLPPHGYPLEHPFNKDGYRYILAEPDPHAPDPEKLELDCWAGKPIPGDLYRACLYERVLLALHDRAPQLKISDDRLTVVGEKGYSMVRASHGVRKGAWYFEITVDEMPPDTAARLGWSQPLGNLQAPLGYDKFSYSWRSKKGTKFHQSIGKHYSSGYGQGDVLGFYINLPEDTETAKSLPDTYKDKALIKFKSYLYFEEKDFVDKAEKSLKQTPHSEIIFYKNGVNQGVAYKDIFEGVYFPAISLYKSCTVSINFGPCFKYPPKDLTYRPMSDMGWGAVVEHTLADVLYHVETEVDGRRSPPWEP
T1 sequence (Q03164 3829-3945 limits assumed): as the sequence (Q03164 3829-3945) above

By Kd is commonly meant the free concentration of one partner at which half of the binding sites on the other are occupied at equilibrium, for simple one-to-one binding. Regarding `Nc1ncnc2c1ncn2[C@@H]1O[C@H](CN(CC[C@H](N)C(=O)O)Cc2cn(CCNC(=O)c3ccc4c(c3)C(=O)OC43c4ccc(O)cc4Oc4cc(O)ccc43)nn2)[C@@H](O)[C@H]1O` [FL-NAH, fluorescein linked with N-adenosylhomocysteine], the “binding to MLL1 SET domain alone by STD NMR” value in assay [1] was “confirmed”. The Kd in [2] (50 nM FL-NAH, FP after 30 min) is 1400 ± 400 nM; in [3] (50 nM FL-NAH, FP after 30 min), 7000 ± 3000 nM; in assay [4] (50 nM FL-NAH, FP after 30 min), 200 ± 30 nM; in assay [5] (50 nM FL-NAH, FP after 30 min), 1000 ± 100 nM. Also, the ΔFPmax in assay [2] (setting [11]) is given as 300 ± 30; in [3] (setting [11]), 260 ± 40; in assay [4] (setting [11]), 270 ± 20; in assay [5] (setting [11]) it was 240 ± 3. Also, the “binding to MLL1 SET domain alone by differential static light scattering” value in assay [6] is reported as “confirmed”.

`Nc1ncnc2c1ncn2[C@@H]1O[C@H](CSCC[C@H](N)C(=O)O)[C@@H](O)[C@H]1O` [SAH]: the “Hill Slope” value in assay [7] was −1.4 ± 0.3; in assay [8], −1.9 ± 0.1; in [9] it was −1.5 ± 0.3; in [10] it was −0.9 ± 0.2. In assay [7] (pentameric vs isolated SET domain), the “increase in potency of FL-NAH displacement, pentameric complex relative to the isolated SET domain” value is 20 fold.

By IC50 is commonly meant the concentration needed to halve the response being measured. A higher IC50 goes with lower potency. Turning to `C[S+](CC[C@H](N)C(=O)[O-])C[C@H]1O[C@@H](n2cnc3c(N)ncnc32)[C@H](O)[C@@H]1O` (stereo partly shown) [SAM, S-adenosylmethionine], the IC50 in assay [7] turned out to be 1000 ± 200 nM; in assay [8], 1000 ± 100 nM; in [9], 7000 ± 1000 nM; in [10], 14000 ± 2000 nM. In addition, the “Hill Slope” value was −1.6 ± 0.3 in assay [7], −1.7 ± 0.2 in assay [8], −1.6 ± 0.4 in assay [9] and −1.2 ± 0.1 in assay [10].

Consider `Nc1ncnc2c1ncn2[C@@H]1O[C@H](C[C@@H](N)CC[C@H](N)C(=O)O)[C@@H](O)[C@H]1O` [Sinefungin, sinefungin], for which the half-inhibitory concentration (IC50) in [7] is 500 ± 100 nM; in assay [8] it was 2000 ± 200 nM; in [9], 10000 ± 2500 nM; in assay [10] it was 9000 ± 200 nM. The “Hill Slope” value in [7] is given as −1.1 ± 0.3; in assay [8] it was −1.2 ± 0.1; in assay [9], −1.1 ± 0.3; in [10], −0.9 ± 0.1.
